According to ChEMBL document CHEMBL1143676, “2,4,6-Trisubstituted pyridines: Synthesis, topoisomerase I and II inhibitory activity, cytotoxicity, and structure-activity relationship” (Bioorg Med Chem, 2007):
pIC50: −log10 of the molar value. Calls of active or inactive are those of the source. No cut-off for these calls is given here.

Legend:
[1] = system: A549; assay: Cytotoxicity against human A549 cells after 48 hrs by SRB method; type: functional, cell-based; details: A549, 48 h
Procedure, shortened: (§1)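 SRB assay following the NCI protocol. Cells were kept in log growth with a medium change 24 h before the assay, then trypsinized and seeded at 5 × 10³ (A549, HCT15), 1 × 10⁴ (SK-MEL-2) or 2 × 10⁴ (SK-OV-3) cells/well. After 24 h preincubation at 37 °C in 5% CO₂, compounds in DMSO were added as six 3-fold dilutions (final DMSO <0.5%) for 48 h. Cells were fixed in cold 10% TCA and stained with 0.4% SRB. Bound dye was dissolved in 10 mM Tris (pH 10.5) and absorbance read at 520 nm. Survival fractions came from regression of viability against concentration.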

[2] = system: SK-OV-3; assay: Cytotoxicity against human SKOV3 cells after 48 hrs by SRB method; type: functional, cell-based; details: SK-OV-3, 48 h; procedure, shortened: as §1
[3] = system: SK-MEL-2; assay: Cytotoxicity against human SK-MEL-2 cells after 48 hrs by SRB method; type: functional, cell-based; details: SK-MEL-2, 48 h; procedure, shortened: as §1
[4] = system: HCT-15; assay: Cytotoxicity against human HCT15 cells after 48 hrs by SRB method; type: functional, cell-based; details: HCT-15, 48 h; procedure, shortened: as §1
[5] = organism: Homo sapiens; assay: Inhibition of human topoisomerase 2 at 20 uM
[6] = organism: Homo sapiens; assay: Inhibition of human topoisomerase 2 at 100 uM
[7] = organism: Bos taurus; assay: Inhibition of calf thymus topoisomerase 1 assessed as relaxation of supercoiled plasmid DNA at 20 uM
Procedure, shortened: (§2)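 Compound was added at 20 or 100 μM and the mix incubated 30 min at 37 °C. Reactions were stopped with SDS/bromophenol blue/glycerol dye, run on 1% agarose in TAE for 1 h, and stained with ethidium bromide.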

[8] = organism: Bos taurus; assay: Inhibition of calf thymus topoisomerase 1 assessed as relaxation of supercoiled plasmid DNA at 100 uM; procedure, shortened: as §2

| Compound | Activity [5] | Activity [6] | pIC50 [1] | pIC50 [2] | pIC50 [3] | pIC50 [4] | also measured |
| --- | --- | --- | --- | --- | --- | --- | --- |
| c1coc(-c2cc(-c3ccncc3)nc(-c3cccs3)c2)c1 |  |  | 4.96 | 5.06 | 5.27 | 5.38 |  |
| c1csc(-c2cc(-c3ccncc3)nc(-c3cccs3)c2)c1 |  |  | 5.38 | 5.24 | 5.43 | 5.76 |  |
| c1cncc(-c2cc(-c3ccco3)cc(-c3cccs3)n2)c1 |  |  | 4.84 | 5.23 | 5.71 | 5.23 |  |
| c1ccc(-c2cc(-c3ccsc3)cc(-c3cccs3)n2)nc1 |  |  |  |  |  |  | Activity [7]: Active; Activity [8]: Active |
| c1csc(-c2cc(-c3ccncc3)nc(-c3ccsc3)c2)c1 |  |  | 5.24 | 4.84 | 5.05 | 5.42 |  |
| c1coc(-c2cc(-c3cccs3)cc(-c3ccncc3)n2)c1 |  |  |  |  |  |  | Activity [7]: Active; Activity [8]: Active |
| c1cncc(-c2cc(-c3ccncc3)nc(-c3ccco3)c2)c1 |  |  |  |  |  |  | Activity [7]: Active; Activity [8]: Active |
| c1csc(-c2cc(-c3ccsc3)cc(-c3ccncc3)n2)c1 |  |  |  |  |  |  | Activity [7]: Active; Activity [8]: Active |
| c1cncc(-c2cc(-c3ccsc3)cc(-c3cccs3)n2)c1 |  |  | 5.56 | 5.13 | 5.25 | 5.39 |  |
| COc1cc([C@@H]2c3cc4c(cc3[C@@H](O[C@@H]3O[C@@H]5CO[C@@H](C)O[C@H]5[C@H](O)[C@H]3O)[C@H]3COC(=O)[C@H]23)OCO4)cc(OC)c1O [ETOPOSIDE] |  |  | 6.49 | 5.76 | 6.52 | 5.61 |  |
| c1cc(-c2cc(-c3ccsc3)cc(-c3ccsc3)n2)ccn1 |  |  | 4.56 | 5.01 | 5.01 | 5.60 |  |
| c1ccc(-c2cc(-c3ccoc3)cc(-c3ccco3)n2)nc1 | Active | Active |  |  |  |  |  |
| c1coc(-c2cc(-c3ccoc3)cc(-c3ccncc3)n2)c1 | Active | Active |  |  |  |  |  |

Continued, in another order:

| Activity [5] | Activity [6] | Compound | pIC50 [1] | pIC50 [2] | pIC50 [3] | pIC50 [4] | also measured |
| --- | --- | --- | --- | --- | --- | --- | --- |
| Active | Active | c1cncc(-c2cc(-c3ccncc3)nc(-c3cccs3)c2)c1 |  |  |  |  |  |
| Active | Active | c1cc(-c2cc(-c3ccoc3)cc(-c3ccsc3)n2)ccn1 |  |  |  |  |  |
| Active | Active | c1cc(-c2cc(-c3ccncc3)nc(-c3ccsc3)c2)ccn1 |  |  |  |  |  |
| Active | Active | c1coc(-c2cc(-c3ccsc3)cc(-c3ccncc3)n2)c1 |  |  |  |  |  |
| Active | Active | c1csc(-c2cc(-c3ccoc3)cc(-c3ccncc3)n2)c1 |  |  |  |  |  |
